Reference: publication PMC10975593 (ACS Omega, 2024)
Read-outs that look alike come from different tables or passages of the source.

Key:
KM12 = test: NCI 60-cell line screen; format: cell-based, human
Fibro cell line = test: % inhibition on normal cell line; format: cell-based
MDA-MB-231/ATCC = test: NCI 60-cell line screen; format: cell-based, human
HCT-15 = test: NCI 60-cell line screen; format: cell-based, human
SK-OV-3 = test: NCI 60-cell line screen; format: cell-based, human
Procedure, shortened: (§1)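 Test compounds were submitted to the National Cancer Institute and run under NCI's standard 60-cell-line protocols. Read-outs were taken from percent-growth versus log-concentration curves.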

NCI-H226 = test: NCI 60-cell line screen; format: cell-based, human
NCI-H322M = test: NCI 60-cell line screen; format: cell-based, human
A549 cancer cell line = test: MTT assay; format: cell-based; details: Homo sapiens, A549, 72 h
Procedure, shortened: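 A549 in DMEM and MCF-7 in RPMI, each with 10% heat-inactivated FBS, 1% penicillin/streptomycin and 2 mmol/L glutamine at 37 °C, 5% CO2. Seeded at 2000 (A549) or 10,000 (MCF-7) cells/well and attached 24 h. Then 72 h with test compound at varying concentrations. MTT (5 mg/mL stock) added for 4 h at 37 °C, formazan dissolved in DMSO, absorbance read at 450/540 nm. Triplicates in three separate experiments.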

Staphylococcus aureus = test: Disc diffusion antimicrobial test; format: cell-based; details: Staphylococcus aureus, 24 h, read-out: zone of inhibition (diameter of inhibition)
Procedure, shortened: (§2)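 Disc diffusion on nutrient agar, test compound at 100 μg/mL with DMSO as solvent. Plates incubated at 37 °C for 24 h after inoculation, then zone of inhibition measured and compared with standards. Controls were DMSO, amoxicillin, ciprofloxacin and tetracycline.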

CAKI-1 = test: NCI 60-cell line screen; format: cell-based, human
K-562 = test: NCI 60-cell line screen; format: cell-based, human
EKVX = test: NCI 60-cell line screen; format: cell-based, human
HCC-2998 = test: NCI 60-cell line screen; format: cell-based, human
NCI-H460 = test: NCI 60-cell line screen; format: cell-based, human
SN12C = test: NCI 60-cell line screen; format: cell-based, human
Procedure, shortened: as §1

PI3Kγ enzyme = PI3Kγ enzyme (Homo sapiens, UniProt P48736); test: Adapta universal kinase assay, anti-PI3Kγ activity; format: biochemical
Sequence of PI3Kγ enzyme (P48736 whole entry): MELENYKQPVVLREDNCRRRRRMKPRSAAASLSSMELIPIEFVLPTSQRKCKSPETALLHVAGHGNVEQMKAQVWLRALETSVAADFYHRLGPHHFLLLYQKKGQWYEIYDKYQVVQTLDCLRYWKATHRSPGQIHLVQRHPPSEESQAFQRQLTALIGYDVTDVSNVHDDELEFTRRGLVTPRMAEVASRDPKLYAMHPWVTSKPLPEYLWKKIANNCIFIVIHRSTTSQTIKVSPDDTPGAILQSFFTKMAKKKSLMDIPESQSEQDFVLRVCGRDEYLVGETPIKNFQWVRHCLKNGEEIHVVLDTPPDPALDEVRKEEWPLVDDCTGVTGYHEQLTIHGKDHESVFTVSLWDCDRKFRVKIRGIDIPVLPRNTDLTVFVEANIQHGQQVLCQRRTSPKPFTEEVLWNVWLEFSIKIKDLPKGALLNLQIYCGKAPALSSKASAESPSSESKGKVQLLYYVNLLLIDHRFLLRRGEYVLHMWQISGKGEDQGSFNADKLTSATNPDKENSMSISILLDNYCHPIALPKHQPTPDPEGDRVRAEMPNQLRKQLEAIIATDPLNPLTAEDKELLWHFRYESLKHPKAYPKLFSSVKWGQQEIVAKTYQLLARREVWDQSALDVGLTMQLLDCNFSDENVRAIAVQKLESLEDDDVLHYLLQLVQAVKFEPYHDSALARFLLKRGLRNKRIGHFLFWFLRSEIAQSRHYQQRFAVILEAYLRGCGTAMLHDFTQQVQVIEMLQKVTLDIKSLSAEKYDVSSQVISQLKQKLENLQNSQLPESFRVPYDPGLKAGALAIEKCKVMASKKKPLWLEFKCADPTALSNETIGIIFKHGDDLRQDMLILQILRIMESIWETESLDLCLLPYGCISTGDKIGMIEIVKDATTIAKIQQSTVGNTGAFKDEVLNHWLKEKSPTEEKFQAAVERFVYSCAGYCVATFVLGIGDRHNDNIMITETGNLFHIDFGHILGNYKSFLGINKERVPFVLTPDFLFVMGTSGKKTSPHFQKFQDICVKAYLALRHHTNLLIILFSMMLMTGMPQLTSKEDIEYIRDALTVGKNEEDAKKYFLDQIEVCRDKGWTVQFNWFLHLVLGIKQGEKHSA
Procedure, shortened: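 Adapta ADP-detection TR-FRET immunoassay with test compound at 100 μM. The kinase reaction runs 60 min. It is then stopped by a detection solution of EDTA, europium-labelled anti-ADP antibody and Alexa Fluor 647-labelled ADP tracer. ADP formed displaces the tracer and lowers the TR-FRET signal. ADP formation is calculated from the emission ratio.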

OVCAR-8 = test: NCI 60-cell line screen; format: cell-based, human
Procedure, shortened: as §1

T-47D = test: NCI 60-cell line screen; format: cell-based, human
Procedure, shortened: as §1

NCI-H522 = test: NCI 60-cell line screen; format: cell-based, human
786-0 = test: NCI 60-cell line screen; format: cell-based, human
OVCAR-3 = test: NCI 60-cell line screen; format: cell-based, human
A498 = test: NCI 60-cell line screen; format: cell-based, human
Escherichia coli = test: Disc diffusion antimicrobial test; format: cell-based; details: Escherichia coli, 24 h, read-out: zone of inhibition (diameter of inhibition)
Procedure, shortened: as §2

Compound: O=C(CN1CCN(CC(=O)Nc2nc3ccccc3s2)CC1)Nc1ccc([N+](=O)[O-])cc1 [OMS14, N-(benzo[d]thiazol-2-yl)-2-(4-(2-((4-nitrophenyl)amino)-2-oxoethyl)piperazin-1-yl)acetamide]
- GI50 (KM12; Homo sapiens, KM12): 2.9 µM
- IC50 (KM12; Homo sapiens, KM12): 4.5 µM
- CC50 (KM12; Homo sapiens, KM12, read-out: LC50): 74.1 µM
- TGI (KM12; KM12, colon cancer): 13.5 µM
- inhibition at 10 µM (Fibro cell line; read-out: %inhibition at 10 μM): 49.4%
- inhibition at 100 µM (Fibro cell line; read-out: %inhibition at 100 μM): 70.5%
- GI50 (MDA-MB-231/ATCC; Homo sapiens, MDA-MB-231): 1.9 µM
- IC50 (MDA-MB-231/ATCC; Homo sapiens, MDA-MB-231): 3.9 µM
- CC50 (MDA-MB-231/ATCC; Homo sapiens, MDA-MB-231, read-out: LC50): 18.2 µM
- TGI (MDA-MB-231/ATCC; MDA-MB-231/ATCC, breast cancer): 4.7 µM
- TGI (HCT-15; HCT-15, colon cancer): 3.7 µM
- GI50 (HCT-15; Homo sapiens, HCT-15): 1.7 µM
- IC50 (HCT-15; Homo sapiens, HCT-15): 2.8 µM
- CC50 (HCT-15; Homo sapiens, HCT-15, read-out: LC50): 7.9 µM
- GI50 (SK-OV-3; Homo sapiens, SK-OV-3): 2.2 µM
- IC50 (SK-OV-3; Homo sapiens, SK-OV-3): 6.6 µM
- CC50 (SK-OV-3; Homo sapiens, SK-OV-3, read-out: LC50): > 100 µM
- TGI (SK-OV-3; SK-OV-3, ovarian cancer): 8.1 µM
- GI50 (NCI-H226; Homo sapiens, NCI-H226): 1.4 µM
- IC50 (NCI-H226; Homo sapiens, NCI-H226): 3.5 µM
- CC50 (NCI-H226; Homo sapiens, NCI-H226, read-out: LC50): > 100 µM
- TGI (NCI-H226; NCI-H226, non-small cell lung cancer): 4.2 µM
- GI50 (NCI-H322M; Homo sapiens): 1.9 µM
- IC50 (NCI-H322M; Homo sapiens): 3.7 µM
- CC50 (NCI-H322M; Homo sapiens, read-out: LC50): 40.7 µM
- TGI (NCI-H322M; non-small cell lung cancer): 5.5 µM
- IC50 (A549 cancer cell line): 26.1 µM
- inhibition at 100 µM (A549 cancer cell line; read-out: experimental % of inhibition on A549 cancer cell line): 90.6%
- zone of inhibition at 100 µg/mL (Staphylococcus aureus): 15 mm
- TGI (CAKI-1; CAKI-1, renal cancer): 3.6 µM
- GI50 (CAKI-1; Homo sapiens, CAKI-1): 0.9 µM
- IC50 (CAKI-1; Homo sapiens, CAKI-1): 2 µM
- CC50 (CAKI-1; Homo sapiens, CAKI-1, read-out: LC50): 16.2 µM
- GI50 (K-562; Homo sapiens, K562): 2.6 µM
- IC50 (K-562; Homo sapiens, K562): 3 µM
- CC50 (K-562; Homo sapiens, K562, read-out: LC50): > 100 µM
- TGI (K-562; K-562, leukemia): 100 µM
- GI50 (EKVX; Homo sapiens): 2 µM
- IC50 (EKVX; Homo sapiens): 3.8 µM
- CC50 (EKVX; Homo sapiens, read-out: LC50): 27.5 µM
- TGI (EKVX; non-small cell lung cancer): 4.9 µM
- TGI (HCC-2998; HCC-2998, colon cancer): 3.9 µM
- GI50 (HCC-2998; Homo sapiens, HCC 2998): 1.7 µM
- IC50 (HCC-2998; Homo sapiens, HCC 2998): 3.1 µM
- CC50 (HCC-2998; Homo sapiens, HCC 2998, read-out: LC50): 8.9 µM
- GI50 (NCI-H460; Homo sapiens, NCI-H460): 1.3 µM
- IC50 (NCI-H460; Homo sapiens, NCI-H460): 1.8 µM
- CC50 (NCI-H460; Homo sapiens, NCI-H460, read-out: LC50): 21.9 µM
- TGI (NCI-H460; NCI-H460, non-small cell lung cancer): 4.1 µM
- GI50 (SN12C; Homo sapiens): 1.9 µM
- IC50 (SN12C; Homo sapiens): 3.5 µM
- CC50 (SN12C; Homo sapiens, read-out: LC50): > 100 µM
- TGI (SN12C; renal cancer): 5.4 µM
- inhibition at 100 µM (PI3Kγ enzyme; read-out: % of inhibition (mean) against PI3Kγ enzyme): 19%
- inhibition at 100 µM (PI3Kγ enzyme; read-out: % of inhibition against PI3Kγ enzyme, point 1): 15%
- inhibition at 100 µM (PI3Kγ enzyme; read-out: % of inhibition against PI3Kγ enzyme, point 2): 24%
- GI50 (OVCAR-8; Homo sapiens, OVCAR-8): 1.4 µM
- IC50 (OVCAR-8; Homo sapiens, OVCAR-8): 2.4 µM
- CC50 (OVCAR-8; Homo sapiens, OVCAR-8, read-out: LC50): > 100 µM
- TGI (OVCAR-8; OVCAR-8, ovarian cancer): 4.3 µM
- GI50 (T-47D; Homo sapiens, T47D): 2.2 µM
- IC50 (T-47D; Homo sapiens, T47D): 5.6 µM
- CC50 (T-47D; Homo sapiens, T47D, read-out: LC50): > 100 µM
- TGI (T-47D; T-47D, breast cancer): 5.8 µM
- GI50 (NCI-H522; Homo sapiens, NCI-H522): 1.5 µM
- IC50 (NCI-H522; Homo sapiens, NCI-H522): 3 µM
- CC50 (NCI-H522; Homo sapiens, NCI-H522, read-out: LC50): 6.5 µM
- TGI (NCI-H522; NCI-H522, non-small cell lung cancer): 3.2 µM
- TGI (786-0; 786-0, renal cancer): 11.5 µM
- GI50 (786-0; Homo sapiens, 786-0): 2.1 µM
- IC50 (786-0; Homo sapiens, 786-0): 3.3 µM
- CC50 (786-0; Homo sapiens, 786-0, read-out: LC50): 43.7 µM
- GI50 (OVCAR-3; Homo sapiens, OVCAR-3): 2.3 µM
- IC50 (OVCAR-3; Homo sapiens, OVCAR-3): 4.3 µM
- CC50 (OVCAR-3; Homo sapiens, OVCAR-3, read-out: LC50): > 100 µM
- TGI (OVCAR-3; OVCAR-3, ovarian cancer): 6.6 µM
- TGI (A498; A498, renal cancer): 3.7 µM
- GI50 (A498; Homo sapiens, A498): 1.7 µM
- IC50 (A498; Homo sapiens, A498): 3.8 µM
- CC50 (A498; Homo sapiens, A498, read-out: LC50): 7.9 µM
- zone of inhibition at 100 µg/mL (Escherichia coli): 0 mm
